Screens as filed in PubChem.
Sampled rows, rich in hits. Any-hit rate of the full collection: about 2.6%.
ABCB6 inh MLPCN = inhibitors of human ABC transporter ABCB6; K562-ABCB6 porphyrin accumulation, flow cytometry, 1 h; stronger effect = lower value; fluorescence ratio to DMSO, % at 10 µM; hit rate 0.19% among 360,000; AID 602162;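 active = fluorescence ratio to DMSO below 75%, the collection mean minus 3 SD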;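 note: signal is porphyrin accumulated inside mitochondria; 100% equals median channel fluorescence of DMSO control wells; lower ratio means ABCB6 inhibition with less porphyrin fluorescence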
TbMetRS inhib = blocks T. brucei methionyl-tRNA synthetase activity | hit rate 0.4% among 360,000 | purified T. brucei MetRS, ATP depletion, Kinase-Glo luminescence | AID 624268 | inhibition, % at 11.9 µM;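 active = inhibition above a per-plate cutoff of the control wells' mean inhibition plus 3 SD, cut at about 5.5% in these data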;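 note: 0% = DMSO wells median and 100% = median of wells with control inhibitor compound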
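Test system: purified T. brucei MetRS enzyme. Also added: ATP, methionine and E. coli bulk tRNA substrates. Compound: 11.9 µM single point. Schedule: 15 min enzyme-compound preincubation, 2 h reaction, 10 min detection, 25 °C. Signal: luciferase luminescence of residual ATP, Kinase-Glo. Evaluation: percent inhibition versus plate control medians. Controls: DMSO wells, low control.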
Granule exo inh = lytic granule exocytosis inhibition; hit rate 0.66% among 360,000; inhibition, % at 10 µM; TALL-104 LAMP-1 surface exposure, flow cytometry; cells stimulated with thapsigargin and PMA;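 active = inhibition above about 55%, limit read from the data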
iPSC survival up = enhancers of human iPSC single-cell survival. hiPSC single-cell survival, ATPlite luminescence; 100% = ROCK inhibitor wells, 0% = DMSO. survival enhancement, % at 20 µM. hit rate 0.044% among 360,000. AID 602274; in the data active = survival enhancement above about 18%;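 note: cells exposed to compounds for 16 hours before the ATP read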
MC4R barr agon = activates human MC4R beta-arrestin recruitment | P32245 | U2OS MC4R beta-arrestin complementation, luminescence; percent of melanotan II response, DMSO zero | activation, % at 8.9 µM | hit rate 0.98% among 360,000;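 active = activation above a per-plate cutoff, the mean activation of sample wells on that plate plus 3 SD, cut at about 8% in these data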
Target sequence (P32245 whole entry, looked up): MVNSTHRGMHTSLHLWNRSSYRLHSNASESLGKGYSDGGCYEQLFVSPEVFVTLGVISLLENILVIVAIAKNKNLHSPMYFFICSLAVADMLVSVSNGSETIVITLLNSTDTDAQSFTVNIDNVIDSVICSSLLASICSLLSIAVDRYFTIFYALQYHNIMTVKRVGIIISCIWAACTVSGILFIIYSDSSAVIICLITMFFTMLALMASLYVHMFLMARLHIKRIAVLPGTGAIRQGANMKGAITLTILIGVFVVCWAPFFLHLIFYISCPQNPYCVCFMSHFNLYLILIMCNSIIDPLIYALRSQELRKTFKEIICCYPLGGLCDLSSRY
MC4R antagonist = antagonists of human melanocortin 4 receptor (MC4R); hit rate 0.48% among 360,000; MC4R-expressing cells, MTII-stimulated cAMP, LANCE TR-FRET; inhibition, % at 6.5 µM;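 active = inhibition above its plate's cutoff, the mean of tested wells on that plate plus 3 SD, cut at about 29% in these data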;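 note: 0% = Melanotan II alone and 100% = Melanotan II plus saturating MCL0020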
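System: U2OS-MC4R stable cell line; Technique: Eu-cAMP/anti-cAMP TR-FRET, emission 671 nm; Repeats: single well per compound; Also added: Melanotan II; Dosing: one concentration, 6.5 µM nominal; Schedule: 30-min compound, 1-h challenge, 1-h detection, room temperature.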
Numbers without * were called inactive; nt = no result shown.

SMILES	ABCB6 inh MLPCN	TbMetRS inhib	Granule exo inh	iPSC survival up	MC4R barr agon	MC4R antagonist
CN1CCN(C2Cc3ccccc3Sc3ccc(Cl)cc32)CC1 (stereo unspecified)	101	-1	14	0	4	-2
O=c1[nH]c(SCc2c(Cl)cccc2Cl)nc2ccccc12	101	0	-2	0	5	13
CCc1nc(Nc2ccccc2OC)c2oc3ccccc3c2n1	97	0	-1	0	2	1
CN(C)c1ccc(C=c2c3ccccc3n3c2c2c([n+]3C)CCCC2)cc1	261	-1	70*	-3	-2	-23
O=C(CN1CCCC1)Nc1c(C(=O)C2CC2)oc2ccccc12	99	-1	3	0	-1	10
CCC(=O)Nc1ccc(Cl)c(NC(=S)NC(=O)c2cc3ccccc3o2)c1	99	0	-6	-1	8.2*	-7
O=S(=O)(NCc1nnnn1-c1ccc(F)cc1)c1ccc(F)cc1	91	0	0	0	0	-2
COc1ccc(NC(=O)CSc2nc3cccnc3n2C)cc1	98	0	0	0	-2	8
CN(CC(=O)NCCc1ccc(S(N)(=O)=O)cc1)CC(=O)Nc1ccccc1C(F)(F)F	101	0	19	0	-2	10
Cc1cc(Br)cn2c(CC(C)(C)C)c(-c3cccc(Cl)c3)nc12	100	-1	5	0	nt	nt
COc1cc2c(cc1OC)C(=O)N1[C@H]3c4ccccc4OC[C@@H]3[C@H](c3ccccc3)[C@]1(C)C(=O)N2	98	0	65*	0	0	12
O=C(NCCN1CCN(S(=O)(=O)c2ccccc2)CC1)C(=O)Nc1ccc(F)cc1	99	-1	-4	0	-1	6
COCCN(C(=O)COC(=O)c1nc(Cl)ccc1Cl)c1c(N)n(Cc2ccccc2)c(=O)[nH]c1=O	98	0	0	0	1	2
Cc1ccc2nc(-c3ccc(-c4cccc(Cl)c4)cc3)c(NCc3ccccc3)n2c1	112	0	-5	-2	4	2
O=C(OCC(=O)N1CCCC1=O)C1CCN(S(=O)(=O)c2ccc(Cl)c(C(F)(F)F)c2)CC1	101	0	2	0	2	11
CN(C)c1ncnc2c1C(c1ccccc1)C(C)(C)O2 (stereo unspecified)	95	0	-2	2	-1	11
O=C(OCn1ncc(Br)c(Br)c1=O)c1ccc(F)cc1	83	0	64*	-3	0	47*
NS(=O)(=O)c1ccc(-n2nc(C(=O)O)cc2-c2ccc(Cl)cc2)cc1	100	-1	-2	-1	-1	-1
Cc1ccc(Nc2nc(N)nc(CCl)n2)c(C)c1	98	0	17	-1	15*	11
COc1ccc(CNC(=O)/C=C/c2cc3c(cc2Br)OCO3)cc1	100	-1	0	-3	8.5*	-5
COc1ccc2[nH]c3c(c2c1)CCN1C(=O)N([C@@H](C)C(=O)NCCc2ccc(F)cc2)C(=O)[C@]31C	101	-2	4	-1	0	7
Cc1ccc(-n2sc3ccccc3c2=O)cc1S(=O)(=O)N1CCCCC1	96	0	-4	-5	-4	53*
O=C(N/N=C/c1ccccn1)c1sc2ccccc2c1Cl	101	0	60*	0	-3	2
CC1CCN(C(=O)c2[nH]cnc2C(=O)NCC(=O)OC(C)(C)C)CC1	98	0	-1	26*	-1	-3
COc1ccc(N2CSC3=C(C#N)C(c4cc(OC)ccc4OC)CC(=O)N3C2)c(OC)c1 (stereo unspecified)	74*	1	5	0	0	-1
SMILES	ABCB6 inh MLPCN	TbMetRS inhib	Granule exo inh	iPSC survival up	MC4R barr agon	MC4R antagonist
O=C(N/N=C/C=C/c1ccccc1)NC1CCCCC1	93	-1	-1	2	1	-10
O=C1C(=O)N(CCCc2ccccc2)c2ccccc21	99	0	76*	0	0	-20
Oc1ccc(Cl)cc1C1=Nc2ccccc2N=C(c2ccco2)C1	96	-1	8	-1	9.0*	6
Cc1ccc(C)c(N2CCN(S(=O)(=O)c3ccc(-c4ccc(=O)[nH]n4)o3)CC2)c1	100	-1	-4	0	11*	0
CN(CCO)c1cc(Sc2nc3ccccc3s2)c2nonc2c1[N+](=O)[O-]	122	0	56*	-1	-6	-20
Cc1cc(Cl)c(S(=O)(=O)N2CCCC2)cc1OCC(N)=O	99	-1	0	-1	3	-6
CS(=O)(=O)c1ccccc1C(=O)Nc1ccc(-c2nc3ccccc3[nH]2)cc1	96	1	-4	0	-2	-1
Cc1ccc2nc(-c3ccc(NC(=S)NCC(C)(C)CN(C)C)cc3)sc2c1	95	0	56*	-1	-2	2
O=[N+]([O-])c1ncccc1OCc1ccc(-c2ccccc2)cc1	115	0	86*	0	2	4
Cc1ccc(-n2nc3ccc(NC(=O)c4cccc([N+](=O)[O-])c4C)cc3n2)cc1	86	-1	16	-3	8.9*	26
CCCN1C(=O)/C(=C/c2ccc(C)o2)SC1=Nc1ccc(OCC)cc1	99	0	70*	0	0	7
O=C(Nc1cc(Br)ccc1O)C1CC(c2ccccc2Cl)=NO1 (stereo unspecified)	97	1	-9	-1	8.6*	5
CN(CCOC(=O)/C=C/c1ccco1)Cc1ccccc1	100	0	8	-2	-2	17
COc1ccc2c(c1)-c1c(sn(-c3ccc(OC)c(OC)c3)c1=S)C(C)(C)N2	97	0	66*	-1	-2	8
O=C1c2cnc3nc(SCc4cccc(Cl)c4)nn3c2CC2c3ccccc3CCN12 (stereo unspecified)	92	0	1	1	-2	0
O=[N+]([O-])/C=C\c1ccc(N2CCCC2)c(F)c1	118	0	75*	-1	-1	9
CCOC(=O)c1ccc(N2C(=O)C=CC2=O)cc1	96	0	105*	-2	-4	22
COc1ccccc1CNC(=O)c1ccc(-c2ccccc2)cc1	101	0	-3	-1	3	-3
